# Test results taken from ChEMBL document CHEMBL1932946, “Design, synthesis and anticonvulsant evaluation of novel N-(4-substituted phenyl)-2-[4-(substituted) benzylidene]-hydrazinecarbothio amides” (Eur J Med Chem, 2012).
# The source made the active and inactive calls.
# Columns and labels:
# Mus musculus [1] = assay: Neurotoxicity in albino CF-1 mouse assessed as minimum motor impairment at 300 mg/kg, ip after 0.5 hrs by rotarod test; assay type: toxicity, organism-based; parameters: dose 300 mg/kg, route intraperitoneal; conditions: in vivo
# Summary of the method: (§1)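 Minimal motor impairment assessed in male CF-1 albino mice (18–25 g) at 0.5 and 4 h after i.p. doses of 30, 100 and 300 mg/kg, given in 0.5% methyl cellulose. Minimum dose toxic in half or more of mice recorded.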
# Mus musculus [2] = assay: Neurotoxicity in albino CF-1 mouse assessed as minimum motor impairment at 300 mg/kg, ip after 4 hrs by rotarod test; assay type: toxicity, organism-based; parameters: dose 300 mg/kg, route intraperitoneal; conditions: in vivo; summary of the method: as §1
# Mus musculus [3] = assay: Anticonvulsant activity in albino CF-1 mouse assessed as protection against 6 Hz psychomotor seizure at 100 mg/kg, ip after 0.5 hrs by minimal clonic seizure test; assay type: functional; conditions: route intraperitoneal
# Summary of the method: (§2)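 Male CF-1 albino mice (18–25 g) given compound i.p., suspended in 0.5% methyl cellulose, 100 mg/kg in screen. Four mice per time point challenged at 0.25, 0.5, 1.0, 2.0 and 4.0 h via corneal electrodes (32 mA, 3 s, 6 Hz). Protection = absence of psychomotor seizure (minimal clonic phase, automatistic behaviours). Scored as animals protected/tested.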
# Mus musculus [4] = assay: Anticonvulsant activity in albino CF-1 mouse assessed as protection against 6 Hz psychomotor seizure at 100 mg/kg, ip after 1 hr by minimal clonic seizure test; assay type: functional; summary of the method: as §2
# [5] = Octanol-phosphate buffer partition coefficient, log P of the compound at 5 mg after 24 hrs by UV spectroscopic analysis; assay type: physicochemical
# Summary of the method: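 5 mg compound added to 10 mL octanol plus 10 mL phosphate buffer in a stoppered tube. Mixture shaken mechanically 24 h at room temperature, then left 6 h in a separating funnel to equilibrate.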
# Mus musculus [6] = species: Mus musculus; assay: Protective index, ratio of TD50 for albino CF-1 mouse to ED50 for albino CF-1 mouse by 6 Hz psychomotor seizure test; assay type: functional
# Mus musculus [7] = assay: Anticonvulsant activity in albino CF-1 mouse assessed as protection against 6 Hz psychomotor seizure at 100 mg/kg, ip after 4 hrs by minimal clonic seizure test; assay type: functional, organism-based; parameters: dose 100 mg/kg; summary of the method: as §2
# Mus musculus [8] = assay: Anticonvulsant activity in albino CF-1 mouse assessed as protection against 6 Hz psychomotor seizure at 100 mg/kg, ip after 0.25 hrs by minimal clonic seizure test; assay type: functional; summary of the method: as §2
# Mus musculus [9] = assay: Anticonvulsant activity in ip dosed albino CF-1 mouse assessed as protection against 6 Hz psychomotor seizure after 0.5 hrs by minimal clonic seizure test; assay type: functional; conditions: albino CF-1, ip; summary of the method: as §2
# [10] = Neuroprotective activity in hippocampal slice assessed as protection against kainic acid-induced cell death using propidium iodide staining; assay type: functional, tissue-based; conditions: Hippocampus
# Summary of the method: (§3)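 Qualitative primary screen on organotypic hippocampal slice cultures. Cell death induced by NMDA or kainic acid, with or without test compound. Propidium iodide present in all wells; PI fluorescence intensity taken as proportional to cell death.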
# Mus musculus [11] = assay: Anticonvulsant activity in albino CF-1 mouse assessed as protection against 6 Hz psychomotor seizure at 100 mg/kg, ip after 2 hrs by minimal clonic seizure test; assay type: functional; summary of the method: as §2
# [12] = Neuroprotective activity in hippocampal slice assessed as protection against NMDA-induced cell death using propidium iodide staining; assay type: functional, tissue-based; conditions: Hippocampus; summary of the method: as §3
# [13] = Neurotoxicity in ip dosed albino CF-1 mouse assessed as minimum motor impairment after 0.5 hrs by rotarod test; assay type: toxicity, organism-based; conditions: in vivo
# Rattus norvegicus [14] = assay: Acute toxicity in albino Sprague-Dawley rat pilocarpine-induced status prevention model at 600 mg/kg, ip measured 2 hrs post pilocarpine challenge; assay type: organism-based; parameters: dose 600 mg/kg, route intraperitoneal; conditions: in vivo
# Summary of the method: (§4)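 Acute motor-impairment screen in the PISP programme, using male Sprague Dawley rats. Compound was suspended in 0.5% methyl cellulose and given i.p. at 100, 300 or 600 mg/kg. Two rats were used per dose. Behaviour was closely observed and recorded over a 4 h period at 0.25, 0.5, 1.0, 2.0 and 4.0 h. The result is scored as number toxic over number tested.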
# Rattus norvegicus [15] = assay: Acute toxicity in albino Sprague-Dawley rat pilocarpine-induced status prevention model at 600 mg/kg, ip measured 0.25 hrs post pilocarpine challenge; assay type: organism-based; parameters: dose 600 mg/kg, route intraperitoneal; conditions: in vivo; summary of the method: as §4
# Rattus norvegicus [16] = assay: Acute toxicity in albino Sprague-Dawley rat pilocarpine-induced status prevention model at 300 mg/kg, ip measured 2 hrs post pilocarpine challenge; assay type: organism-based; parameters: dose 300 mg/kg, route intraperitoneal; conditions: in vivo; summary of the method: as §4
# Rattus norvegicus [17] = assay: Acute toxicity in albino Sprague-Dawley rat pilocarpine-induced status prevention model at 600 mg/kg, ip measured 4 hrs post pilocarpine challenge; assay type: organism-based; parameters: dose 600 mg/kg, route intraperitoneal; conditions: in vivo; summary of the method: as §4
# Rattus norvegicus [18] = assay: Acute toxicity in albino Sprague-Dawley rat pilocarpine-induced status prevention model at 300 mg/kg, ip measured 1 hr post pilocarpine challenge; assay type: organism-based; parameters: dose 300 mg/kg, route intraperitoneal; conditions: in vivo; summary of the method: as §4
# Rattus norvegicus [19] = assay: Acute toxicity in albino Sprague-Dawley rat pilocarpine-induced status prevention model at 100 mg/kg, ip measured 2 hrs post pilocarpine challenge; assay type: organism-based; parameters: dose 100 mg/kg, route intraperitoneal; conditions: in vivo; summary of the method: as §4
# Rattus norvegicus [20] = assay: Acute toxicity in albino Sprague-Dawley rat pilocarpine-induced status prevention model at 100 mg/kg, ip measured 1 hr post pilocarpine challenge; assay type: organism-based; parameters: dose 100 mg/kg, route intraperitoneal; conditions: in vivo; summary of the method: as §4
# Rattus norvegicus [21] = assay: Acute toxicity in albino Sprague-Dawley rat pilocarpine-induced status prevention model at 100 mg/kg, ip measured 0.25 hrs post pilocarpine challenge; assay type: organism-based; parameters: dose 100 mg/kg, route intraperitoneal; conditions: in vivo; summary of the method: as §4
# Rattus norvegicus [22] = assay: Acute toxicity in albino Sprague-Dawley rat pilocarpine-induced status prevention model at 300 mg/kg, ip measured 0.5 hrs post pilocarpine challenge; assay type: organism-based; parameters: dose 300 mg/kg, route intraperitoneal; conditions: in vivo; summary of the method: as §4
# Rattus norvegicus [23] = assay: Acute toxicity in albino Sprague-Dawley rat pilocarpine-induced status prevention model at 600 mg/kg, ip measured 1 hr post pilocarpine challenge; assay type: organism-based; parameters: dose 600 mg/kg, route intraperitoneal; conditions: in vivo; summary of the method: as §4
# Rattus norvegicus [24] = assay: Acute toxicity in albino Sprague-Dawley rat pilocarpine-induced status prevention model at 600 mg/kg, ip measured 0.5 hrs post pilocarpine challenge; assay type: organism-based; parameters: dose 600 mg/kg, route intraperitoneal; conditions: in vivo; summary of the method: as §4
# Rattus norvegicus [25] = assay: Acute toxicity in albino Sprague-Dawley rat pilocarpine-induced status prevention model at 100 mg/kg, ip measured 0.5 hrs post pilocarpine challenge; assay type: organism-based; parameters: dose 100 mg/kg, route intraperitoneal; conditions: in vivo; summary of the method: as §4
# Rattus norvegicus [26] = assay: Acute toxicity in albino Sprague-Dawley rat pilocarpine-induced status prevention model at 100 mg/kg, ip measured 4 hrs post pilocarpine challenge; assay type: organism-based; parameters: dose 100 mg/kg, route intraperitoneal; conditions: in vivo; summary of the method: as §4
# Rattus norvegicus [27] = assay: Acute toxicity in albino Sprague-Dawley rat pilocarpine-induced status prevention model at 300 mg/kg, ip measured 0.25 hrs post pilocarpine challenge; assay type: organism-based; parameters: dose 300 mg/kg, route intraperitoneal; conditions: in vivo; summary of the method: as §4
# Rattus norvegicus [28] = assay: Acute toxicity in albino Sprague-Dawley rat pilocarpine-induced status prevention model at 300 mg/kg, ip measured 4 hrs post pilocarpine challenge; assay type: organism-based; parameters: dose 300 mg/kg, route intraperitoneal; conditions: in vivo; summary of the method: as §4
# Mus musculus [29] = assay: Anticonvulsant activity in albino CF-1 mouse assessed as protection against maximal electroshock-induced seizures at 300 mg/kg, ip after 4 hrs; assay type: functional, organism-based; parameters: dose 300 mg/kg
# Summary of the method: (§5)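 Male CF-1 albino mice (18–25 g) dosed i.p. at 30, 100 and 300 mg/kg as suspension in 0.5% methyl cellulose. 60 Hz alternating current, 50 mA, delivered 0.2 s via corneal electrodes primed with 0.5% tetracaine HCl electrolyte. Protection = abolition of hind limb tonic extensor component. Value reported is the minimum dose active in half or more of mice.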
# Mus musculus [30] = assay: Anticonvulsant activity in albino CF-1 mouse assessed as protection against maximal electroshock-induced seizures at 300 mg/kg, ip after 2 hrs; assay type: functional, organism-based; parameters: dose 300 mg/kg; summary of the method: as §5
# Mus musculus [31] = assay: Anticonvulsant activity in albino CF-1 mouse assessed as protection against maximal electroshock-induced seizures at 300 mg/kg, ip after 0.5 hrs; assay type: functional, organism-based; parameters: dose 300 mg/kg; summary of the method: as §5
# Mus musculus [32] = assay: Anticonvulsant activity in ip dosed albino CF-1 mouse assessed as protection against subcutaneous metrazol-induced seizures after 0.5 hrs; assay type: functional; conditions: albino CF-1, 0.5 h, read-out: MED
# Summary of the method: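 Male CF-1 mice (18–25 g) were given compound i.p. at 30, 100 or 300 mg/kg, suspended in 0.5% methyl cellulose. Metrazol was injected subcutaneously into a loose skin fold at the neck midline, at the dose that induces convulsions in 97% of animals. Mice were isolated and watched for 30 min for absence of seizure. The value reported is the minimum dose active in half or more of mice.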
# Mus musculus [33] = assay: Anticonvulsant activity in albino CF-1 mouse assessed as protection against subcutaneous metrazol-induced seizure at 300 mg/kg, ip after 4 hrs; assay type: functional, organism-based; parameters: dose 300 mg/kg
# Summary of the method: (§6)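 Mice (male CF-1 albino, 18–25 g) pretreated i.p. with 30, 100 or 300 mg/kg in 0.5% methyl cellulose. Metrazol, at a dose convulsing 97% of animals, injected subcutaneously into the loose skin fold at the midline of the neck. Animals isolated and watched for 30 min for absence of seizure. Minimum dose active in half or more of mice recorded.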
# Mus musculus [34] = assay: Anticonvulsant activity in ip dosed albino CF-1 mouse assessed as protection against maximal electroshock-induced seizures after 4 hrs; assay type: functional; conditions: albino CF-1, ip, read-out: MED; summary of the method: as §5
# Mus musculus [35] = assay: Anticonvulsant activity in albino CF-1 mouse assessed as protection against subcutaneous metrazol-induced seizure at 300 mg/kg, ip after 0.5 hrs; assay type: functional, organism-based; parameters: dose 300 mg/kg; summary of the method: as §6
# Mus musculus [36] = assay: Anticonvulsant activity in ip dosed albino CF-1 mouse assessed as protection against maximal electroshock-induced seizures after 2 hrs; assay type: functional; conditions: albino CF-1, ip, read-out: MED
# Summary of the method: (§7)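 Male CF-1 mice (18–25 g) received compound suspended in 0.5% methyl cellulose, i.p. at 30, 100 or 300 mg/kg. A 60 Hz alternating current (50 mA, 0.2 s) was delivered through corneal electrodes primed with 0.5% tetracaine HCl. Protection was defined as abolition of the hind limb tonic extensor component. The value reported is the minimum dose active in half or more of mice.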
# Mus musculus [37] = assay: Anticonvulsant activity in ip dosed albino CF-1 mouse assessed as protection against maximal electroshock-induced seizures after 0.5 hrs; assay type: functional; conditions: albino CF-1, ip, read-out: MED; summary of the method: as §7
SMILES,Activity (Mus musculus [1]),Activity (Mus musculus [2]),Activity (Mus musculus [3]) [%],Activity (Mus musculus [4]),logP at 24 h [5],Activity (Mus musculus [7]),Activity (Mus musculus [11]),Activity (Mus musculus [8]),Activity (Mus musculus [30]),Activity (Mus musculus [31]),Activity (Mus musculus [33]),minimal effective dose (Mus musculus [34]) [mg/kg],Activity (Mus musculus [35]),also measured
Fc1ccc(NC(=S)N/N=C/c2ccc(Oc3ccc(Cl)cc3)cc2)cc1,Non-toxic,Non-toxic,100,Active,5.78,Active,Active,,,,,,,Ratio TD50/ED50 (Mus musculus [6]): >2.5; Activity (Mus musculus [8]; route intraperitoneal): 75%; ED50 (Mus musculus [9]): > 200 mg/kg; Activity [10]: inactive; Activity [12]: inactive; TD50 at 0.5 h [13]: > 500 mg/kg
Cc1cc(Oc2ccc(/C=N/NC(=S)Nc3ccc(Br)cc3)cc2)ccc1Cl,Non-toxic,Non-toxic,75,,7.89,inactive,,Active,,,,,,Activity (Rattus norvegicus [14]): Non-toxic; Activity (Rattus norvegicus [15]): Non-toxic; Activity (Rattus norvegicus [16]): Non-toxic; Activity (Rattus norvegicus [17]): Non-toxic; Activity (Rattus norvegicus [18]): Non-toxic; Activity (Rattus norvegicus [19]): Non-toxic; Activity (Mus musculus [4]; route intraperitoneal): 50%; Activity (Rattus norvegicus [20]): Non-toxic; Activity (Rattus norvegicus [21]): Non-toxic; Activity (Rattus norvegicus [22]): Non-toxic; Activity (Rattus norvegicus [23]): Non-toxic; Activity (Rattus norvegicus [24]): Non-toxic; Activity (Rattus norvegicus [25]): Non-toxic; Activity (Rattus norvegicus [26]): Non-toxic; Activity (Rattus norvegicus [27]): Non-toxic; Activity (Rattus norvegicus [28]): Non-toxic; Activity (Mus musculus [11]; route intraperitoneal): 50%
CCCC(CCC)C(=O)[O-].[Na+] [VALPROATE SODIUM],Non-toxic,Non-toxic,,,,,,,inactive,inactive,inactive,,,Activity (Mus musculus [29]): inactive; minimal effective dose (Mus musculus [32]): 300 mg/kg
S=C(N/N=C/c1ccc(Oc2ccc(Br)cc2)cc1)Nc1ccc(Br)cc1,Non-toxic,Non-toxic,75,inactive,6.53,inactive,inactive,inactive,inactive,inactive,inactive,300,inactive,
O=C1NC(=O)C(c2ccccc2)(c2ccccc2)N1 [PHENYTOIN],,,,,,,,,,,inactive,30,inactive,minimal effective dose (Mus musculus [36]): 30 mg/kg; minimal effective dose (Mus musculus [37]): 30 mg/kg
